Source: ChEMBL document CHEMBL1123394, “Systematic synthesis and biological evaluation of alpha- and beta-D-xylofuranosyl nucleosides of the five naturally occurring bases in nucleic acids and related analogues” (J Med Chem, 1986)
≈ marks a conversion by molar mass, not a printed value.

How the values were obtained:
Format in all cases: functional
HeLa [1] = assay: Antiviral activity was measured against Coxsackie virus B4 in HeLa cells.; conditions: Homo sapiens
Summary of the method: (§1)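 Inhibition of virus-induced cytopathogenicity in cell culture. Compounds were dissolved in growth medium at 100, 10 or 1 μg/mL or less.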

HeLa [2] = assay: Concentration required for microscopically detectable alteration of the normal cell morphology in HeLa cells.; conditions: Homo sapiens
Summary of the method: (§2)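 Host-cell morphology inspected microscopically for detectable alteration, with compounds in growth medium at up to 200 or 400 μg/mL.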

[3] = Concentration required for microscopically detectable alteration of the normal cell morphology in PRK cells.; conditions: Oryctolagus cuniculus; summary of the method: as §2
[4] = Antiviral activity was measured against Herpes simplex virus (HSV-1 KOS) in rabbit kidney cells.; conditions: Oryctolagus cuniculus; summary of the method: as §1
[5] = Antiviral activity was measured against Herpes simplex virus (HSV-2 G) in rabbit kidney cells.; conditions: Oryctolagus cuniculus
Summary of the method: (§3)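 Inhibition of virus-induced cytopathogenicity scored in cell culture monolayers. Test compounds dissolved in growth medium at 100, 10, or 1 μg/mL or less.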

[6] = Concentration required to reduce DNA synthesis in primary rabbit kidney cells using [3H-Methyl]-dThd incorporation; conditions: Oryctolagus cuniculus, read-out: ID50 (the source's name)
Summary of the method: (§4)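 Primary rabbit kidney cells with compounds in growth medium at 100, 10, or 1 μg/mL or less. Cell number and incorporation of [3H-methyl]dThd (DNA), [3H-5]Urd (RNA) or [3H2-4,5]leucine (protein) measured. ID50 taken as the dose giving 50% reduction in cell number or in DNA, RNA or protein synthesis.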

[7] = Concentration required to reduce RNA synthesis in primary rabbit kidney cells using [3H-5]-Urd incorporation; conditions: Oryctolagus cuniculus, read-out: ID50 (the source's name); summary of the method: as §4
[8] = Concentration required to reduce protein synthesis in primary rabbit kidney cells usingi [3H2-4,5]leucine incorporation; conditions: Oryctolagus cuniculus, read-out: ID50 (the source's name); summary of the method: as §4
[9] = Number of living cells on the proliferation of mouse myeloma cells SP2 was measured at concentration 100 ug/mL at 0h.
Summary of the method: (§5)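 Mouse myeloma SP2 cells seeded at 123 × 10^3 cells and exposed to compound at 1, 10 or 100 μg/mL in growth medium. Living cells counted at 0, 48 and 96 h alongside untreated controls.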

[10] = Number of living cells on the proliferation of mouse myeloma cells SP2 was measured at concentration 100 ug/mL at 48 hr.; summary of the method: as §5
[11] = Number of living cells on the proliferation of mouse myeloma cells SP2 was measured at concentration 100 ug/mL at 96 h.; summary of the method: as §5
[12] = Number of living cells on the proliferation of mouse myeloma cells SP2 was measured at concentration 10 ug/mL at 48 hr.; summary of the method: as §5
[13] = Number of living cells on the proliferation of mouse myeloma cells SP2 was measured at concentration 10 ug/mL at 96 h.; summary of the method: as §5
[14] = Number of living cells on the proliferation of mouse myeloma cells SP2 was measured at concentration 1 ug/mL at 48 hr.; summary of the method: as §5
[15] = Number of living cells on the proliferation of mouse myeloma cells SP2 was measured at concentration 1 ug/mL at 96 h.; summary of the method: as §5
Vero [16] = assay: Antiviral activity was measured against Coxsackie virus B4 in african green monkey kidney (Vero B) cells.; conditions: Chlorocebus sabaeus; summary of the method: as §3
Vero [17] = assay: Antiviral activity was measured against Parainfluenza virus-3 in african green monkey kidney (Vero B) cells.; conditions: Chlorocebus sabaeus; summary of the method: as §3
Vero [18] = assay: Antiviral activity was measured against Reo virus-1 in african green monkey kidney (Vero B) cells.; conditions: Chlorocebus sabaeus; summary of the method: as §3
Vero [19] = assay: Antiviral activity was measured against forest virus in african green monkey kidney (Vero B) cells.; conditions: Chlorocebus sabaeus; summary of the method: as §3
Vero [20] = assay: Antiviral activity was measured against Sindbis virus in african green monkey kidney (Vero B) cells.; conditions: Chlorocebus sabaeus; summary of the method: as §3
WI-38 [21] = assay: Concentration required for microscopically detectable alteration of the normal cell morphology in Wi-38 cells.; conditions: Homo sapiens; summary of the method: as §2
WI-38 [22] = assay: Antiviral activity was measured against Rhino virus-1A in human diploid (WI-38) cells.; summary of the method: as §3
WI-38 [23] = assay: Antiviral activity was measured against Rhino virus-9 in human diploid (WI-38) cells.; summary of the method: as §3
Vero [24] = assay: Concentration required for microscopically detectable alteration of the normal cell morphology in Vero B cells.; conditions: Chlorocebus sabaeus; summary of the method: as §2
[25] = Number of living cells on the proliferation of mouse myeloma cells SP2 was measured at concentration 1 ug/mL at 0h.; summary of the method: as §5
[26] = Dose required to reduce primary rabbit kidney cell growth; conditions: Oryctolagus cuniculus, read-out: ID50 (the source's name); summary of the method: as §4
HeLa [27] = assay: Antiviral activity was measured against vesicular stomatitis virus in HeLa cells.; conditions: Homo sapiens; summary of the method: as §1
[28] = Antiviral activity was measured against vesicular stomatitis virus in rabbit kidney cells.; conditions: Oryctolagus cuniculus; summary of the method: as §1
[29] = Antiviral activity was measured against vaccinia virus in rabbit kidney cells.; conditions: Oryctolagus cuniculus; summary of the method: as §1
HeLa [30] = assay: Antiviral activity was measured against polio virus-1 in HeLa cells.; conditions: Homo sapiens; summary of the method: as §1
HeLa [31] = assay: Antiviral activity was measured against Polio virus-1 in HeLa cells.; conditions: Homo sapiens; summary of the method: as §1
HeLa [32] = assay: Antiviral activity was measured against Vesicular stomatitis virus in HeLa cells.; conditions: Homo sapiens; summary of the method: as §1
[33] = Antiviral activity was measured against Vesicular stomatitis virus in rabbit kidney cells.; conditions: Oryctolagus cuniculus; summary of the method: as §1
[34] = Antiviral activity was measured against Vaccinia virus in rabbit kidney cells.; conditions: Oryctolagus cuniculus; summary of the method: as §1

| Structure (SMILES) | MCC (HeLa [1]) [µg/mL] | MCC (HeLa [2]) [µg/mL] | MCC [3] [µg/mL] | MCC [4] [µg/mL] | MCC [5] [µg/mL] | MCC (Vero [16]) [µg/mL] | MCC (Vero [17]) [µg/mL] | MCC (Vero [18]) [µg/mL] | MCC (Vero [19]) [µg/mL] | MCC (Vero [20]) [µg/mL] | MCC (WI-38 [21]) [µg/mL] | MCC (WI-38 [22]) [µg/mL] | MCC (WI-38 [23]) [µg/mL] | MCC (Vero [24]) [µg/mL] | other results |
| --- | --- | --- | --- | --- | --- | --- | --- | --- | --- | --- | --- | --- | --- | --- | --- |
| Nc1ncnc2c1ncn2[C@@H]1O[C@H](CO)[C@H](O)[C@H]1O | > 40 | 100 | > 100 | > 40 | > 40 | > 40 | > 40 | > 40 | > 40 | > 40 | 200 | 20 | 20 | > 100 | IC50 [6]: 17 µg/mL (≈ 63.6 µM); IC50 [7]: 46 µg/mL (≈ 172 µM); IC50 [8]: 37 µg/mL (≈ 138 µM); No. of living cells [9]: 0.123; No. of living cells [10]: 0.008; No. of living cells [11]: 0; No. of living cells [12]: 0.048; No. of living cells [13]: 0.4; No. of living cells [14]: 0.864; No. of living cells [15]: 1.368; No. of living cells [25]: 0.123; IC50 [26]: 23 µg/mL (≈ 86.1 µM) |
| Nc1ncnc2c1ccn2[C@@H]1O[C@H](CO)[C@@H](O)[C@H]1O [TUBERCIDIN] | 0.2 | ≥ 1 | ≥ 0.4 | > 0.1 | > 0.1 | > 0.1 | 0.2 | 0.1 | > 0.4 | > 0.1 | 0.4 | 0.01 | 0.007 | ≥ 0.4 | MCC (HeLa [27]): 0.07 µg/mL; MCC [28]: 0.07 µg/mL; MCC [29]: > 0.1 µg/mL; MCC (HeLa [30]): 0.2 µg/mL |
| NC(=O)c1ncn([C@@H]2O[C@H](CO)[C@@H](O)[C@H]2O)n1 [RIBAVIRIN] | 70 | ≥ 400 | > 400 | > 400 | > 400 | 70 | 20 | 7 | 70 | 70 | > 400 | 150 | 70 | ≥ 400 | MCC (HeLa [31]): 70 µg/mL; MCC (HeLa [32]): 20 µg/mL; MCC [33]: 100 µg/mL; MCC [34]: 7 µg/mL |
